This excerpt belongs to a sample that is enriched for hits.
GSK3A inh: blocks human GSK-3 alpha kinase | P49840 | ADP-Glo luminescence, 60 min | inhibition, % at 10 µM | hit rate 0.1% among 320,000;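 active = more than half of replicates show inhibition above 20%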;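 also: GST-tagged GSK-3 alpha with peptide substrate and 25 µM ATP; 0% = DMSO neutral wells and 100% = GW8510 positive control wells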
CDK5 p35 inh: inhibitors of human CDK5/p35 kinase; Q00535+Q15078; Recombinant CDK5/p35, ADP-Glo luminescence, 60 min; inhibition, % at 10 µM; hit rate 0.01% among 330,000; AID 488839;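 active = highest replicate inhibition of at least 50% and at least 75% of replicates reaching 50%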;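 also: plate controls were DMSO neutral control for no effect and GW8510 at 10 µM for full effect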
Target sequence (Q00535 whole entry, looked up): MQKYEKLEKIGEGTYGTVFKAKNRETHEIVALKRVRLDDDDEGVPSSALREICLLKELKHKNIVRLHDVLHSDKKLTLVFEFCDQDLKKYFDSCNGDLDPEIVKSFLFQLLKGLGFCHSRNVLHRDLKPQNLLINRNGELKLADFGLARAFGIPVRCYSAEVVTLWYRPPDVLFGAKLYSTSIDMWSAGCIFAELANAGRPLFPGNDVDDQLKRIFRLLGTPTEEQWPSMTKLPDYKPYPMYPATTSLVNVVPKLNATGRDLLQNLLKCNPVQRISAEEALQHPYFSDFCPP
Target sequence (Q15078 whole entry, looked up): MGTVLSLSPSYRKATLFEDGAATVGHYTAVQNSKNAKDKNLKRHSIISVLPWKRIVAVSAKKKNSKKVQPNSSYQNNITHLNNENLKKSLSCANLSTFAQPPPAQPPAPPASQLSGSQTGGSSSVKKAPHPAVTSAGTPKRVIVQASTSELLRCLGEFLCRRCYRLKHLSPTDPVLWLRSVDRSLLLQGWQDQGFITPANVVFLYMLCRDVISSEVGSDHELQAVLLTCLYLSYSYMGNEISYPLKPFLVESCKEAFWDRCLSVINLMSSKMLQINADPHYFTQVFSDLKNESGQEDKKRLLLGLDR
GSK3beta inhib: inhibitors of human GSK3beta kinase. activity score (negative = inhibition), % at 10 µM. hit rate 0.038% among 300,000. P49841. GST-GSK3beta kinase, ADP-Glo luminescence, 60 min; hits give low values. AID 2097;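 active = more than half of replicate wells score below -50%, meaning over 50% inhibition versus plate controls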;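 also: 0% = median DMSO wells and -100% = median GW8510 positive control wells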
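Test system: GST-tagged human GSK3beta kinase, cell-free; evaluation: activity score scaled between in-plate DMSO and GW8510 controls; measured by: ADP-Glo luminescence; incubation: 60 min reaction, RT; benchmarks: DMSO and 20 µM GW8510; reagent: peptide substrate plus 25 µM ATP (final); medium: Tris/MgCl2 kinase buffer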
DYRK1A inh: blocks rat Dyrk1A kinase activity. Q63470. ADP-Glo luminescence, NFATc1 peptide. inhibition, % at 12.5 µM. hit rate 0.43% among 310,000. AID 504441; in the data active = inhibition above about 50%;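 also: plate controls were vehicle with enzyme for no effect and no enzyme for full effect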
STK33 inh: blocks human STK33 kinase activity; inhibition, % at 10 µM; hit rate 0.073% among 320,000; purified STK33, MBP phosphorylation, ADP-Glo luminescence; AID 2661;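 active = inhibition at or above 25%, using the most active replicate where run in duplicate; inactive = inhibition below 25%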
Dyrk1A artifact: counter-screen for Dyrk1A inhibitors: ADP-Glo luciferase artifacts | 1,300 tested, under 10 active | ADP-Glo luciferase artifact assay, no Dyrk1A, luminescence | shares compounds with DYRK1A inh | AC50, µM (titrated, usually from 12 µM), without a hit: top-dose activity change, negative = inhibition;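 active = fitted half-maximal dose AC50 no more than ten times the top valid tested dose, with luminescence dropping as dose rises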
Numbers without * were called inactive; . = not tested or not shown.

SMILES | GSK3A inh | CDK5 p35 inh | GSK3beta inhib | DYRK1A inh | STK33 inh | Dyrk1A artifact
O=C(NCc1ccc2c(c1)OCO2)c1ccco1 | -1 | -3 | 4 | 4 | 0 | .
O=C1c2ccccc2C(=O)c2c1ccc(O)c2O | . | 3 | . | 60* | . | 7%
CCCn1c(NC(=O)c2ccccc2)nc2ccccc21 | -1 | 0 | -2 | -3 | 13 | .
C[C@@H]1O[C@@H](OC[C@H]2O[C@@H](Oc3cc(O)c4c(=O)cc(-c5ccc(O)c(O)c5)oc4c3)[C@H](O)[C@@H](O)[C@@H]2O)[C@H](O)[C@H](O)[C@H]1O | 8 | -1 | . | 59* | 5 | 13%
Cc1ncc(CO)c(/C=N/NC(=S)Nc2ccc(F)cc2)c1O | 5 | -2 | 2 | 3 | -2 | .
Nc1nonc1-n1nnc(C(=O)N/N=C/c2ccccc2F)c1CN1CCOCC1 | 9 | -1 | -34 | 2 | 0 | .
NNC(=O)c1[nH]c2ccc([N+](=O)[O-])cc2c1-c1ccccc1 | 0 | -2 | 1 | 12 | 1 | .
OC(COC1CCCCC1)CN1CCCCC1 (centres undefined) | -9 | 1 | 0 | -7 | 0 | .
COc1cc(/C=C2\SC(N3CCC(C)CC3)=NC2=O)ccc1O | 5 | 2 | -2 | 77* | 21 | 12%
COc1cccc(Nc2ncnc3sc(C)cc23)c1 | -11 | 17 | -1 | 77* | 0 | 11%
CCOC(=O)C1=C(C)OC(N)=C(C#N)C1c1cc2c(cc1Br)OCO2 (centres undefined) | -1 | 1 | 2 | 54* | 12 | 7%
CC(NC(=O)COC(=O)c1ccc([N+](=O)[O-])s1)c1ccccc1 (centres undefined) | -1 | 1 | 0 | 56* | -2 | 8%
O=C(O)c1cc(N/N=C/c2c(O)ccc3ccccc23)ccc1Cl | 3 | -1 | 1 | 73* | 44* | 8%
COc1ccc(-c2[nH]ncc2-c2ccc3c(c2)OCCO3)c(O)c1 | 2 | 1 | 5 | 60* | 6 | 2%
CSC1=NSC2=NC(=O)/C(=C\c3cccs3)C(=N)N12 | 2 | 1 | 2 | -1 | 1 | .
O=C(NNS(=O)(=O)c1ccccc1)c1csc(-c2cccnc2)n1 | 1 | 2 | -5 | 34 | 3 | .
CCOC(=O)c1cnc2ccc(C)cc2c1Nc1ccc(N2CCOCC2)cc1 | 4 | 6 | 0 | 61* | 5 | 8%
Cn1c(-c2ccccc2)c(C=O)c2ccccc21 | 1 | -1 | -3 | 78* | 1 | 7%
Nc1c(C(=O)O)ccc2c1C(=O)c1ccccc1C2=O | 58* | 4 | -21 | 88* | 52* | 7%
CN(CCOc1ccc(Cl)cc1)C(=O)c1cccc(S(=O)(=O)N2CCN(c3ccc(F)cc3)CC2)c1 | . | 0 | . | . | . | .
O=C1COc2ccc(S(=O)(=O)Nc3ccc(F)cc3)cc2N1 | . | 1 | 0 | -4 | . | .
CCCCNC(=S)Nc1ccc2cn[nH]c2c1 | . | 3 | 1 | 81* | . | -2%
CCOCC(=O)Nc1nc2c(s1)C(=O)CC(C)(C)C2 | -1 | 0 | 0 | 57* | -1 | 9%
O=C1[C@H]2CCCC[C@H]2C(=O)N1CCCCN1CCN(c2nsc3ccccc23)CC1 | -2 | -1 | 1 | 3 | -1 | .
COc1cccc(OCc2cc(C(=O)N(C)Cc3nccn3C)no2)c1 | -2 | -1 | -1 | -4 | 0 | .
SMILES | GSK3A inh | CDK5 p35 inh | GSK3beta inhib | DYRK1A inh | STK33 inh | Dyrk1A artifact
Clc1ccccc1OCc1nn2c(-c3ccncc3)nnc2s1 | -1 | -17 | 0 | 7 | 4 | .
NC(=O)c1cc2ccc(O)cc2oc1=Nc1ccccc1 | . | 0 | 2 | 58* | . | 8%
CSC1=NSC2=NC(=O)/C(=C/c3coc4ccc(O)cc4c3=O)C(=N)N12 | 16 | -1 | -8 | 87* | 8 | 12%
Cn1c(N)c(N2CCN(c3ccccc3)CC2)c(=O)[nH]c1=O | -1 | -1 | 2 | -3 | 0 | .
Cc1ccc(NC(=O)COC(=O)CCc2c[nH]c3ccccc23)c(C)c1 | 3 | 3 | . | -4 | -2 | .
O=c1cc[nH]c2ccc(OC(F)(F)F)cc12 | 2 | 1 | 0 | 24 | 0 | .
CSc1cccc(NC(=O)c2c(Cl)cnn2C)c1 | 1 | 0 | -1 | 53* | 1 | 9%
Nc1ccc2c(c1)C(=O)c1ccccc1-2 | -1 | -4 | 0 | 7 | -2 | .
COc1ccc(-n2c(Cn3c(=O)sc4ccccc43)nnc2SCC(=O)N2CCOCC2)cc1 | -2 | 0 | . | 56* | 0 | 7%
CC(C)CCNC(=O)CN(Cc1ccc(F)cc1)C(=O)CCC(=O)Nc1ccccn1 | 3 | -2 | -9 | -10 | -1 | .
CCOc1cc2c(C#N)c(N3CCCC3)nc(N)c2c(N)n1 | 5 | -2 | 5 | -1 | 0 | .
